Screens as filed in PubChem BioAssay.
An excerpt weighted towards active compounds, which were near 1.8% of everything screened.
Gli-Sufu block – Gli-Sufu pathway antagonism; Sufu-KO-LIGHT fibroblasts, Gli luciferase reporter luminescence; inhibition, % at 5 µM; hit rate 0.74% among 340,000;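 active = inhibition above about 55%, limit read from the data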;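 note: 0% = DMSO-treated cells and 100% = wells with medium but no cells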
Hep lipid drop – modulators of hepatic lipid droplet formation | AML12 mouse hepatocytes, oleate lipid droplets, BODIPY imaging | hit rate 0.4% among 240,000 | inhibition, % at 6.5 µM;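 active = lipid droplet intensity inhibited by at least 50%, with more than 500 cells counted; inconclusive = wells with under 300 cells, treated as cytotoxic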
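Material – AML12 mouse liver cells · Also added – oleate loading, 100 µM · Compound dosing – 6.5 µM single-point dosing · Times – overnight treatment with compound plus oleate · Measured by – fluorescence imaging, 20x objective, two fields per well · Read-out – percent inhibition of filter-corrected integrated lipid droplet intensity per well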
TAG inh – inhibitors of triacylglycerol accumulation. H9c2 cells, Nile Red lipid (TAG) fluorescence; cells loaded with 200 µM oleic acid. inhibition, % at 12.5 µM. hit rate 0.66% among 230,000. AID 651582;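 active = pattern-corrected inhibition of lipid staining of at least 50% with the nuclear-stain viability signal not falling by more than 50%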;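 note: 0% = DMSO wells and 100% = triacsin C control wells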
iPSC survival up – enhancers of human iPSC single-cell survival | AID 602274 | hiPSC single-cell survival, ATPlite luminescence; 100% = ROCK inhibitor wells, 0% = DMSO | survival enhancement, % at 20 µM | hit rate 0.044% among 360,000; in the data active = survival enhancement above about 18%;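 note: cells exposed to compounds for 16 hours before the ATP read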
Jurkat NFkB inh – inhibitors of the PMA/ionomycin-induced NF-kB reporter in Jurkat cells. PMA/ionomycin-induced NF-kB luciferase reporter, luminescence. inhibition, % at 4 µM. hit rate 0.53% among 330,000. AID 435003; in the data active = inhibition above about 50%
697 NFkB inh – lowers PMA/ionomycin-induced NF-kB signal in 697 B cells; AID 435022; 697 B-cell NF-kB luciferase reporter, 16 h; hit rate 0.33% among 330,000; inhibition, % at 4 µM; in the data active = inhibition above about 35%
Jurkat NFkB conf – inhibitors of the PMA/ionomycin-induced NF-kB reporter in Jurkat cells, retest. shares compounds with Jurkat NFkB inh. Jurkat NF-kB luciferase, 16 h. inhibition, % at 4 µM. hit rate 27% among 2,700. AID 435020;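 active = inhibition reaching about 45% at 4 µM in either replicate, limit read from the data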;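 note: plate controls were PMA/ionomycin stimulated DMSO wells for no effect and unstimulated DMSO wells for full effect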
An asterisk follows results filed as active; ? = inconclusive; / = no result given.

SMILES	Gli-Sufu block	Hep lipid drop	TAG inh	iPSC survival up	Jurkat NFkB inh	697 NFkB inh	Jurkat NFkB conf
CC(=O)NC12CC3CC(C1)CC(C(=O)OCC(=O)c1cc(C)n(C)c1C)(C3)C2	-62.7	/	2.1	-0.1	-162.2	-143.8	-61.6
COc1cccc(NC(=O)C(=S)NC2CCCCC2)c1	-120.9	16.1	-0.6	-0.4	-219.8	-164.3	-91.0
CCOc1ccc(C)cc1S(=O)(=O)n1cnc2ccccc21	0.7	-16.5	25.2	0.3	53.6*	-52.6	15.0
Oc1ccccc1C1NN=C(c2ccccc2)S1 (stereo unspecified)	-10.9	-13.0	18.7	-1.0	-174.8	-214.1	-121.2
COc1ccccc1N1CCN(C(=O)c2ccc3[nH]c(C)c(C)c3c2)CC1	7.3	-11.6	/	0.1	54.4*	7.6	17.1
O=C(/C=C/Nc1ccc(F)c(Cl)c1)c1ccccc1	-100.3	11.8	/	-0.3	-177.3	-165.0	-29.5
Cc1cc(-n2c(C)cc(C(=O)CSc3ncnc4ccccc34)c2C)no1	72.8*	/	-81.8	-2.3	55.5*	32.7	40.7
O=C(NCc1ccco1)C(c1ccc(F)cc1)N(C(=O)Cc1cccs1)c1cccnc1 (stereo unspecified)	2.1	0.3	-5.0	3.1	0.8	15.7	/
CC(=O)c1ccc(N2CCN(S(=O)(=O)c3c(C)[nH]c(C)c3C(=O)N3CCCC3)CC2)cc1	0.3	22.7	/	-0.1	3.9	-19.0	/
Cc1cccc(NC(=O)c2ccc(Cl)c(S(=O)(=O)N3CCc4ccccc43)c2)n1	-12.8	/	-2.8	0.0	-15.6	-15.5	/
Cc1ccc(S(=O)(=O)CCC(=O)OCCOc2ccc(Br)cc2)cc1	/	/	8.2	-2.0	/	/	/
COc1ccccc1NS(=O)(=O)c1cccc(C(=O)N/N=C/c2c(C)nn(-c3ccccc3)c2N2CCCC2)c1	4.2	-21.8	/	1.6	3.8	-8.7	/
Cn1c(SCC(=O)Nc2ccc(C(N)=O)cc2)nnc1-c1cccs1	1.3	-0.4	/	-0.3	-14.4	-13.3	/
CC(C)CCN1C(=O)c2ccc(C(=O)NCc3ccccn3)cc2C1=O	-6.1	/	-0.2	0.1	9.2	14.8	/
COc1cc2c3nnc(-c4ccc(F)cc4)c-3cn(Cc3cccc(F)c3)c2cc1OC	9.3	-4.0	-157.1	-4.8	4.7	8.3	/
Cc1cc(C(=O)CN2C(=O)C3CC=CCC3C2=O)c(C)n1-c1ccccc1 (stereo unspecified)	-91.0	/	18.0	-3.5	-173.7	-199.4	-60.6
CCOc1ccc(CNC(=O)CCS(=O)(=O)Cc2cccc(Cl)c2)cc1OC	4.1	-15.7	-5.5	-0.3	1.7	-46.5	/
Cn1nnc(-c2ccc(OCc3ccccc3F)cc2)n1	-126.8	2.2	/	-2.7	-169.4	-173.9	-88.5
COc1cc(C2C(C#N)=C(N)Oc3cc(O)ccc32)cc(OC)c1OC (stereo unspecified)	25.7	/	/	-1.2	53.3*	-18.5	9.8
CCCCOC(=O)NC1CCS(=O)(=O)C1 (stereo unspecified)	2.1	-3.2	-29.9	-2.0	3.5	1.7	/
Cc1cc(C)c(C)c(S(=O)(=O)Nc2ccccc2C(=O)NN2CCOCC2)c1C	3.6	/	-1.7	6.6	-3.5	-0.6	/
CCC1CCCCN1CCCNC(=O)C1CCN(Cc2nc(-c3ccc(Cl)cc3)oc2C)CC1 (stereo unspecified)	13.3	-32.9	/	-0.7	55.6*	7.1	-4.5
Cc1csc(NC(=O)c2oc3ccccc3c2C)n1	-54.5	/	-7.3	0.3	-194.7	-192.8	-90.8
COc1ccc(S(=O)(=O)N2CCN(Cc3ccccc3)CC2)c(C)c1	5.3	-2.5	5.3	-0.5	0.6	7.4	/
Cc1ccc(C(=O)NC2CCC(C)CC2)s1 (stereo unspecified)	-93.3	/	10.1	-0.2	-164.1	-156.8	-66.2
SMILES	Gli-Sufu block	Hep lipid drop	TAG inh	iPSC survival up	Jurkat NFkB inh	697 NFkB inh	Jurkat NFkB conf
Cc1cccc(N2CCN(C(=O)c3c(-c4ccccc4)noc3C)CC2)c1C	26.9	-29.0	29.1	0.6	68.3*	-51.0	40.7
O=C(Nc1ccncc1)c1ccc(Cl)c(S(=O)(=O)N2CCc3ccccc32)c1	0.7	/	-17.0	0.2	59.9*	-17.0	78.6*
COc1cc(/C=C2\SC(=Nc3ccc(O)cc3)NC2=O)cc(OC)c1OC	-2.1	6.2	/	/	58.7*	2.2	0.7
O=C(c1ccc(F)cc1F)N1CCN(S(=O)(=O)c2ccc3c(c2)OCCO3)CC1	-3.4	/	10.8	0.1	10.6	15.0	/
Cc1cc(/C=N/n2cnnc2)c(C)n1-c1ccc(OCc2ccc(Cl)cc2)cc1	63.4*	/	-23.3	0.0	52.0*	4.4	22.7
C/C(=N\NC(=O)c1c([N+](=O)[O-])c(C)nn1C)c1ccc(NC(=O)c2ccc(C)o2)cc1	-28.4	19.6	6.1	0.0	-26.7	-25.5	/
C[C@@H]1CN([C@H](C)CO)C(=O)c2c(c3ccccc3n2C)-c2ccccc2CO[C@H]1CN(C)Cc1ccccc1	/	/	34.0	-0.4	/	/	/
Nc1cccc(-c2cn3cc(C(F)(F)F)cc(Cl)c3n2)c1	-112.4	-0.5	/	-2.4	-194.3	-133.8	-45.7
Cc1ccccc1C(=O)Nc1nnc(SC(C)C)s1	-37.9	6.9	-10.9	-0.1	-9.4	-13.7	/
COc1ccc(N=C2S/C(=C\c3ccc(N4CCOCC4)o3)C(=O)N2CCc2c[nH]c3ccccc23)cc1	/	/	/	40.4*	100.0*	-37.5	39.0
NS(=O)(=O)c1ccc(Sc2nc3ccccc3s2)c([N+](=O)[O-])c1	13.8	4.6	6.3	-0.7	97.6*	-30.4	89.0*
COc1ccc(COC(=O)c2cc([N+](=O)[O-])ccc2N2CCOCC2)cc1F	41.1	/	46.7	-0.4	93.3*	-67.5	64.8*
Cc1ccc(OCC(=O)OCC(=O)c2ccccc2)cc1C	-9.6	-6.7	5.4	0.1	-2.6	-0.7	/
COc1cccc2c1OCC(C(=O)O)C2 (stereo unspecified)	-10.6	6.6	16.4	1.2	14.2	12.0	/
Nc1ncn(C2O[C@H](CO)[C@@H](O)[C@H]2O)c(=O)n1 (stereo partly specified)	/	/	/	/	81.9*	-145.4	90.2*
CCOc1cc(CNCCc2ccc(S(N)(=O)=O)cc2)ccc1OCc1ccc(Cl)cc1	30.9	/	67.5*	-1.6	54.1*	-11.8	8.7
CCOC(=O)c1sc(NC(=O)c2cc(-c3ccc(C)cc3)nc3ccccc23)c(C#N)c1C	41.3	/	5.0	-1.7	0.4	-16.9	/
CCOC(=O)Cn1c(-c2ccccc2)cc(SC)c(C#N)c1=O	2.6	30.4	/	2.8	-32.8	-21.8	/
COC(=O)c1ccc(C(=O)NC2CCCc3c2cnn3-c2ccc(C)c(C)c2)cc1 (stereo unspecified)	32.5	-135.5	34.3	0.2	59.7*	-16.8	59.0*
Clc1ccc(-c2nnc(-c3ccccc3)o2)c(Cl)c1	-118.8	/	/	-6.4	-162.6	-241.5	-75.2
CCc1ccccc1NC(=O)Cn1nnc(C(=O)NCc2cccs2)c1N	-10.4	22.9	10.8	-1.1	51.1*	-13.3	24.1
Cc1ccc(-n2c(=O)[nH]c3ncccc3c2=O)cc1	-3.0	-0.7	-5.3	1.0	10.6	8.0	/
